Screening data from PubChem.
Measles CPE: protection of cells from measles virus. Measles virus-infected cells, CPE protection, absorbance. protection (pct of control), % at 4 µM. hit rate 1.5% among 140,000; in the data active = protection mostly above about 24%, no sharp cut-off; inactive = mostly below about 26%
Yeast life ext: yeast lifespan extension; inhibition of the nicotinamide effect, % at 10 µM; S. cerevisiae growth with nicotinamide, OD615; deaD strain in restrictive glucose medium; AID 775; hit rate 0.68% among 130,000;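 active = inhibition above a set limit, placed 3 SD over the median of all compounds, cut at about 26% in these data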;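 note: 0% = nicotinamide-treated wells and 100% = cells grown without nicotinamide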
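assay system = DeaD-strain S. cerevisiae | measured by = absorbance at 615 nm | probe or stimulus = nicotinamide 1.5 mM | buffer or medium = CSMM-D glucose medium, restrictive | times = 48 h at 30 °C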
BB579 growth dn: chemicals that inhibit yeast BB579 growth in restrictive medium (lifespan-shortening candidates) | S. cerevisiae BB579 growth, OD615, 48 h | hit rate 0.51% among 140,000 | inhibition, % at 10 µM | AID 804;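 active = inhibition above a set limit, 3 SD over the mean compound inhibition, cut at about 44% in these data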
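System: Saccharomyces cerevisiae DeaD strain BB579, replicative lifespan model yeast | Buffer or medium: Restrictive glucose-based CSMM-D medium | Times: 4 h preincubation and 48 h exposure at 30 °C | Detection: OD615 turbidity measurement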
SDO1 yeast rescue: restores growth of sdo1-depleted yeast; S. cerevisiae sdo1-depleted JHY4D growth rescue, OD600 30 h; stronger effect = higher value; pdr5 snq2 efflux-pump mutant strain; z-score at 10 µM; hit rate 0.21% among 140,000; AID 817;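 active = z-score above 3 at both the 24 hr and the 30 hr optical density reads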;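 note: z-score against mean and SD of all compound wells on the same plate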
RAM network inh: yeast RAM network inhibition. hit rate 1.8% among 190,000. inhibition, % at 50 µM. S. cerevisiae dse1pr::URA3 reporter, 5-FOA growth OD615, 2 d; analog-sensitive cbk1-as2 kinase mutant strain. AID 868;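 active = inhibition above a set limit, 3 SD over mean compound inhibition, cut at about 8.4% in these data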;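 note: 0% = DMSO-only wells with no growth and 100% = 10 µM 1-NA-PP1 full growth; inhibition rescues growth on 5-FOA so higher OD means more RAM inhibition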
An asterisk follows results filed as active; / = not tested or not shown. Compounds with a hit are over-represented: about 3.8% of the library has one in this group of screens.

SMILES	Measles CPE	Yeast life ext	BB579 growth dn	SDO1 yeast rescue	RAM network inh
CC1CCCC(C)N1C(=O)Cn1c(SCC(=O)NCc2ccc3c(c2)OCO3)nc2ccccc21 (stereo not given)	6	-11	-59	-0.71	8.9*
CCc1cc(C(=O)OC)c(NC(=O)CC2NCCNC2=O)s1 (stereo not given)	1	-1	-16	2.3	0
O=C(COC(=O)/C=C/c1ccccc1Cl)NCCc1ccc(Cl)cc1Cl	17	4	-27	-0.48	8.6*
COc1ccc(NS(=O)(=O)c2cc([N+](=O)[O-])ccc2N/N=C\c2c(C)[nH]c3ccccc23)cc1	2	3	-65	-0.66	6
Cc1nn(CCCC(=O)Nc2cc(Oc3ccccc3)cc([N+](=O)[O-])c2)c(C)c1[N+](=O)[O-]	15	1	-9	-0.25	6
O=c1c2c3c(sc2ncn1/N=C/c1ccc([N+](=O)[O-])o1)CCCC3	3	65*	25	-2.4	1
COc1ccc(OCCC(=O)OCC(=O)Nc2cccc(Br)c2)cc1	41*	-6	-15	0.93	0
COc1ccc(COc2cc(-c3cccc(OC)c3)nc3ccc(NC(=O)c4ccc(C)cc4)cc23)cc1	24	3	-39	-0.75	8.6*
O=C(CSc1nc2ccccc2s1)Nc1ccc(N2CCOCC2)c(Cl)c1	18	-7	-40	-1.3	5
CCN1CCN(c2nc3ccccc3nc2C(C#N)S(=O)(=O)c2ccc(C)cc2)CC1 (stereo not given)	15	-5	-20	0.65	0
C/C(=C\c1ccccc1)C(=O)NCCCn1ccnc1	/	/	/	/	1
CCNc1nnc(-c2ccc(C)cc2)o1	39*	-13	-24	-0.43	1
C#CCOCCOCCOCCNc1nc(N2CCOCC2)nc(N2CCN(C(=O)[C@H](CCC(=O)O)n3cc(C(N)Cc4ccc(O)cc4)nn3)CC2)n1 (stereo not given in full)	/	/	/	/	1
CNS(=O)(=O)c1cccc(C(=O)OCC(=O)Nc2ccc(-c3nc4ccc(C)cc4s3)cc2)c1	/	/	/	/	11*
Cc1ccc(Sc2ncccc2COC(=O)Nc2c(C)cccc2C)cc1	8	-16	-55	-0.53	2
COc1ccc([C@H]2[C@H](C(=O)OC(C)(C)C)N3N=Cc4ccccc4C3C23C(=O)c2ccccc2C3=O)c(OC)c1 (stereo not given in full)	15	7	-12	-0.31	9.3*
CCOc1ccc(NS(=O)(=O)c2ccc(NS(C)(=O)=O)cc2)cc1	10	-18	2	-0.24	0
CCCc1nc2ccc(NC(C)=O)cc2c(=O)n1Cc1ccc(Cl)cc1	/	/	/	/	1
CCOc1ccc(C(=O)Nc2ccc3c(c2)OCCO3)cc1OC	13	-10	-61	-0.46	8.5*
CN1CCN(C(=O)c2ccc3c(=O)n(Cc4ccco4)c(=S)[nH]c3c2)CC1	24	-11	-66	0.91	0
Cc1cc(/C=C(\C#N)C(=O)OCC(=O)NC(=O)NC(C)(C)C)c(C)n1CCC(C)C	21	-6	-47	0.88	-1
Cc1ccc(C)c(N2CCN(c3nc4ccccc4c(=O)n3Cc3ccccc3)CC2)c1	18	-7	15	0.07	4
C=C(C)c1cccc(C(C)(C)NC(=O)Nc2ccccc2OCC)c1	32	3	-44	-0.03	6
Cc1nn(C)c(=O)n1-c1ccccc1	/	/	/	/	1
O=C(O)CCC(=O)Nc1ccc(Br)cn1	18	5	-34	1.7	2
SMILES	Measles CPE	Yeast life ext	BB579 growth dn	SDO1 yeast rescue	RAM network inh
Cc1c(NC(=O)C(=O)/C=C(\O)c2ccc(Cl)cc2)c(=O)n(-c2ccccc2)n1C	3	79*	-41	0.79	-1
CC12CCC(C(=O)N3CCC(Cc4ccccc4)CC3)(C(=O)C1=O)C2(C)C (stereo not given)	/	/	/	/	1
COC(=O)[C@H](C)NC(=O)Nc1ccc(OC)cc1OC	5	-8	-64	0.32	-1
CCC12CN3CC(CC)(CN(C1)C3c1c(O)ccc3ccccc13)C2=O (stereo not given)	5	26*	-38	-0.54	0
CN1CCC(N(C)C(=S)NC(=O)c2cc(-c3cccc(Br)c3)nc3ccccc23)CC1	/	/	/	/	-1
Cc1ccc(-c2ccc(/C=C3\C(=O)ON=C3c3ccccc3)o2)c([N+](=O)[O-])c1	6	71*	-21	-2.2	7
Cc1ccc(NC(=S)N(Cc2cccs2)Cc2cc3cccc(C)c3[nH]c2=O)cc1	20	6	-18	0.1	4
COc1ccc(CC(=O)NNC(=O)CSc2ccc(C)cc2)cc1	/	/	/	/	1
Cc1ccc(-c2nc3cc(C)ccc3o2)cc1	56*	-26	-50	-0.17	3
COc1ccc(/C=C/C(=O)Nc2cc(C)nn2-c2nc3ccccc3n2Cc2cccc([N+](=O)[O-])c2)cc1	3	0	-30	-1.4	8.9*
CCN1C(=O)CC(N2CCN(CC(=O)NC(C)C)CC2)C1=O (stereo not given)	10	-4	-36	0.77	1
COC(=O)C1=C(C(=O)OC)C(c2cc(Br)ccc2O)c2sc(=O)[nH]c2S1 (stereo not given)	11	61*	-16	-0.8	1
Cc1nnc(C)n1N1C(=O)c2cccc3cccc(c23)C1=O	49*	0	-4	1.7	-1
COc1ccc(CNC(=O)CN(c2ccccc2)S(=O)(=O)c2ccccc2[N+](=O)[O-])cc1	/	/	/	/	3
c1coc(-c2nnc3sc(Cc4cccs4)nn23)c1	41	-24	-31	-0.36	0
Cc1nc(-c2ccccc2)cc(N2CCCC2)n1	33*	-1	-36	-0.56	1
Cc1ccc(NC(=O)Cc2noc3ccccc23)c(C)c1	21*	2	-8	-0.06	1
O=C(CSc1n[nH]c(=O)n1C1CC1)Nc1cc(Cl)ccc1Oc1ccccc1	3	-3	-3	-1.1	1
COc1ccccc1N1C(=O)CC(Sc2n[nH]c(-c3cccc(C)c3)n2)C1=O (stereo not given)	9	3	-39	0.76	1
Cc1ccc(N2C(=O)N(CC(=O)N3CCOCC3)C(=O)C2C)cc1 (stereo not given)	/	/	/	/	2
c1ccc2c(-n3cccn3)cccc2c1	39*	-17	-72	0.35	1
Cc1ccc(C(C[N+](=O)[O-])n2nc(C)cc2C)cc1 (stereo not given)	3	19	47*	-2.5	-1
Cc1nn(-c2ccccc2)c2c1C1(C(=O)N(C)c3ccccc31)C(C#N)=C(N)O2 (stereo not given)	5	0	-33	-0.31	9.8*
CO/N=C\CC(=O)Nc1ccc(Oc2ccccc2)cc1	/	/	/	/	2
Cn1c(=O)c2c(ncn2CC(N)=O)n(C)c1=O	0	-5	5	-0.64	0
SMILES	Measles CPE	Yeast life ext	BB579 growth dn	SDO1 yeast rescue	RAM network inh
CC1CC(C)CN(c2ccc(-n3cnnn3)cc2[N+](=O)[O-])C1 (stereo not given)	5	-24	-52	-1.7	1
CCOc1ccc(C(=O)Nc2ccc(NC(=O)c3cccs3)cc2)cc1[N+](=O)[O-]	7	1	-22	-0.28	10*
COC(=O)c1ccc(Cn2c(O)c(N=O)c3ccccc32)o1	66*	-2	-10	-0.1	0
N#C/C(=C\c1ccco1)c1nc2ccccc2s1	19	-7	-27	-1.8	1
COc1ccc(-n2ncc3c(Nc4cccc(C)c4)ncnc32)cc1	38*	-6	-24	-1.6	2
CCNC(=S)N(Cc1ccco1)Cc1cc2cc(OCC)ccc2[nH]c1=O	/	/	/	/	9.7*
